From ChEMBL document CHEMBL3272319, “Alkyl streptozotocin analogues with improved biological activities” (J Med Chem, 1976)
Converted amounts (≈) assume the structure as drawn.

What was measured:
[1] = Antitumor activity against mouse S180A allografted in ICR mouse assessed as tumor growth at 25 mg/kg, ip qd for 5 days measured on day 7 relative to control; assay type: functional; conditions: route intraperitoneal
Outline: (§1)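 Ascites Sarcoma 180 (1 × 10^7 cells) implanted into ICR mice, six animals per group. Five daily ip injections in saline (days 1–5). Sacrificed day 7. T/C % computed from total packed cell volume (ascites volume × PCV) vs controls. Grades: 100-66 = -, 65-41 = +, 40-11 = ++, 10-0 = +++.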

[2] = Antitumor activity against mouse S180A allografted in ICR mouse assessed as tumor growth at 50 mg/kg, ip qd for 5 days measured on day 7 relative to control; assay type: functional; conditions: route intraperitoneal; outline: as §1
Mus musculus [3] = test: Toxicity in ICR mouse allografted with mouse S180A assessed as mortality at 25 mg/kg, ip qd for 5 days; assay type: organism-based; set-up: dose 25 mg/kg, route intraperitoneal; conditions: in vivo, 120 h
Outline: (§2)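 Ascites Sarcoma 180 (1 × 10^7 cells) implanted into ICR mice, six per group; compound in saline ip once daily days 1-5; sacrifice on day 7; total packed cell volume (ascites volume × PCV) compared with controls as T/C %; mortality recorded.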

Mus musculus [4] = test: Toxicity in ICR mouse allografted with mouse S180A assessed as mortality at 50 mg/kg, ip qd for 5 days; assay type: organism-based; set-up: dose 50 mg/kg, route intraperitoneal; conditions: in vivo, 120 h; outline: as §2
L1210 [5] = test: Antitumor activity against mouse L1210 cells allografted in BDF1 mouse assessed as increase in host lifespan at 50 mg/kg, ip qd for 5 days relative to control; assay type: functional; conditions: 120 h, route intraperitoneal
Outline: (§3)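 L1210 (1 × 10^5 cells) implanted into BDF1 mice, six per group; compound in saline ip once daily days 1-5; effect read as % increase in life span, ILS = [(treated life span/control life span) − 1] × 100.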

L1210 [6] = test: Antitumor activity against mouse L1210 cells allografted in BDF1 mouse assessed as increase in host lifespan at 100 mg/kg, ip qd for 5 days relative to control; assay type: functional; conditions: 120 h, route intraperitoneal; outline: as §3
L1210 [7] = test: Antitumor activity against mouse L1210 cells allografted in BDF1 mouse assessed as increase in host lifespan at 200 mg/kg, ip qd for 5 days relative to control; assay type: functional; conditions: 120 h, route intraperitoneal; outline: as §3
Mus musculus [8] = test: Toxicity in BDF1 mouse allografted with mouse L1210 cells assessed as mortality at 50 mg/kg, ip qd for 5 days; assay type: organism-based; set-up: dose 50 mg/kg, route intraperitoneal; conditions: in vivo, 120 h; outline: as §3
Mus musculus [9] = test: Toxicity in BDF1 mouse allografted with mouse L1210 cells assessed as mortality at 100 mg/kg, ip qd for 5 days; assay type: organism-based; set-up: dose 100 mg/kg, route intraperitoneal; conditions: in vivo, 120 h; outline: as §3
Mus musculus [10] = test: Toxicity in BDF1 mouse allografted with mouse L1210 cells assessed as mortality at 200 mg/kg, ip qd for 5 days; assay type: organism-based; set-up: dose 200 mg/kg, route intraperitoneal; conditions: in vivo, 120 h; outline: as §3
Rattus norvegicus [11] = test: Diabetogenic activity in Wistar rat assessed as increase in blood sugar level at 65 mg/kg, iv administered as single dose by glucose oxidase method; assay type: ADME, organism-based; set-up: dose 65 mg/kg, route intravenous; conditions: in vivo
Outline: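 Male Wistar rats, about 200 g, five per group, fasted 16 h. Single iv dose into the femoral vein in physiological saline, equimolar across compounds. Caudal-vein blood sampled at set times over 24 h. Sugar measured by glucose oxidase.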

Rattus norvegicus [12] = test: Diabetogenic activity in Wistar rat assessed as increase in blood sugar level at 20 mg/kg, ip qd for 1 month measured 24 hrs last drug dosage by glucose oxidase method; assay type: ADME, organism-based; set-up: dose 20 mg/kg, route intraperitoneal; conditions: in vivo
Outline: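 Male Wistar rats, about 150 g, five per group. Drug in physiological saline given ip qd on days 1–30. Blood drawn 24 h after the last dose. Sugar measured by glucose oxidase.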

Bacillus subtilis = test: Antibacterial activity against Bacillus subtilis ATCC 6633 assessed as growth inhibition after 18 hrs by broth dilution method; assay type: functional; conditions: ATCC 6633, 18 h
Outline: (§4)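 Twofold serial dilutions in heart infusion broth. Inoculum was a 24-h heart infusion broth culture diluted 100-fold in physiological saline. Tubes incubated 30 °C for 18 h; the table footnote gives 32 °C for 24 h. MIC in µg/ml is the lowest level giving complete growth inhibition.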

Escherichia coli = test: Antibacterial activity against Escherichia coli NIHJ JC-2 assessed as growth inhibition after 18 hrs by broth dilution method; assay type: functional; conditions: NIHJ JC-2, 18 h; outline: as §4
Klebsiella pneumoniae = test: Antibacterial activity against Klebsiella pneumoniae ATCC 10031 assessed as growth inhibition after 18 hrs by broth dilution method; assay type: functional; conditions: ATCC 10031, 18 h; outline: as §4
Proteus vulgaris = test: Antibacterial activity against Proteus vulgaris AHU 1469 assessed as growth inhibition after 18 hrs by broth dilution method; assay type: functional; conditions: AHU 1469, 18 h; outline: as §4
Pseudomonas fluorescens = test: Antibacterial activity against Pseudomonas fluorescens NIHJ B-254 assessed as growth inhibition after 18 hrs by broth dilution method; assay type: functional; conditions: NIHJ B-254, 18 h; outline: as §4
Salmonella typhi = test: Antibacterial activity against Salmonella typhi IFM 3020 assessed as growth inhibition after 18 hrs by broth dilution method; assay type: functional, Salmonella enterica subsp. enterica serovar Typhi; conditions: Salmonella enterica, IFM 3020, 18 h
Outline: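 Twofold serial dilutions in heart infusion broth; inoculum from 24 h heart infusion broth culture diluted 100-fold in physiological saline; tubes incubated 30 °C for 18 h; MIC (µg/ml) = lowest level giving complete growth inhibition.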

Micrococcus luteus = test: Antibacterial activity against Sarcina lutea ATCC 9341 assessed as growth inhibition after 18 hrs by broth dilution method; assay type: functional; conditions: ATCC 9341, 18 h; outline: as §4
Shigella sonnei = test: Antibacterial activity against Shigella sonnei assessed as growth inhibition after 18 hrs by broth dilution method; assay type: functional; outline: as §4
Staphylococcus aureus = test: Antibacterial activity against Staphylococcus aureus FDA 209P JC-1 assessed as growth inhibition after 18 hrs by broth dilution method; assay type: functional; conditions: FDA 209P JC-1, 18 h; outline: as §4
[13] = (§5) Acute toxicity in ip dosed JCL-ICR mouse assessed as animal death; assay type: organism-based; conditions: JCL-ICR, in vivo
Outline: (§6)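 Groups of ten female JCL-ICR mice given single ip dose in physiological saline; deaths followed over 7 days; LD50 (and LD10) derived by Litchfield–Wilcoxon method.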

Mus musculus [14] = test: as §5; assay type: organism-based; conditions: in vivo; outline: as §6
[15] = Acute toxicity in iv dosed mouse; assay type: organism-based; conditions: in vivo
[16] = Acute toxicity in iv dosed dog; assay type: organism-based, Canis lupus familiaris; conditions: in vivo
[17] = Therapeutic index, ratio of LD10 for JCL-ICR mouse to ED90 for mouse S180A cells allografted in ICR mouse; conditions: read-out: TI
Mus musculus [18] = test: Toxicity in ip dosed BDF1 mouse allografted with mouse L1210 cells assessed as optimal dose required for mortality administered qd for 5 days; assay type: organism-based; conditions: in vivo, 120 h
[19] = Antitumor activity against mouse S180A cells allografted in ip dosed ICR mouse administered qd for 5 days; assay type: functional; conditions: 120 h; outline: as §1
L1210 [20] = test: Antitumor activity against mouse L1210 cells allografted in ip dosed BDF1 mouse assessed as 30% increase in host lifespan administered for qd for 5 days; assay type: functional

SMILES: CN(N=O)C(=O)N[C@@H](C=O)[C@@H](O)[C@H](O)[C@H](O)CO [STREPTOZOCIN]
- T/C [1]: 40%
- T/C [2]: 26%
- Activity (Mus musculus [3]): Non-toxic
- Activity (Mus musculus [4]): Non-toxic
- ILS at 50 mg/kg (L1210 [5]): 44%
- ILS at 100 mg/kg (L1210 [6]): 76%
- ILS at 200 mg/kg (L1210 [7]): 0%
- Activity (Mus musculus [8]): Non-toxic
- Activity (Mus musculus [9]): Non-toxic
- Activity (Mus musculus [10]): Non-toxic
- Activity (Rattus norvegicus [11]): Toxic
- Activity (Rattus norvegicus [12]): Toxic
- MIC (Bacillus subtilis): 12.5 µg/mL (≈ 47.1 µM)
- MIC (Escherichia coli): 12.5 µg/mL (≈ 47.1 µM)
- MIC (Klebsiella pneumoniae): > 200 µg/mL
- MIC (Proteus vulgaris): 0.4 µg/mL (≈ 1.51 µM)
- MIC (Pseudomonas fluorescens): 6.3 µg/mL (≈ 23.8 µM)
- MIC (Salmonella typhi): > 200 µg/mL
- MIC (Micrococcus luteus): > 200 µg/mL
- MIC (Shigella sonnei): > 200 µg/mL
- MIC (Staphylococcus aureus): 1.6 µg/mL (≈ 6.03 µM)
- LD50 [13]: 360 mg/kg
- LD10 (Mus musculus [14]): 235 mg/kg
- LD50 [15]: 275 mg/kg
- LD50 [16]: 50 mg/kg
- selectivity ratio [17]: 2.6
- Activity (Mus musculus [18]): 100 mg/kg/day
- ED90 [19]: 90 mg/kg/day
- Activity (L1210 [20]): 23 mg/kg/day
